Reference: paper PMC8880306 (Journal of medicinal chemistry, 2021)
Substitutions are numbered along the chain they refer to.

Experiments:
[1] = Oral bioavailability of ARD-61 in mice; format: in vivo; conditions: mice (data not shown)
Oral exposure = format: in vivo, mice; conditions: male, SCID, mouse, plasma, 10 mg/kg
Outline: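 Non-tumour-bearing male SCID mice were given single oral gavage at 10 mg/kg in 100% PEG200. Three mice per time point were sacrificed at 1, 3 and 6 h. 300 μL blood was taken per animal and centrifuged at 15000 rpm for 10 min. Plasma was stored at −80 °C and quantified by validated LC-MS/MS. Values are mean ± SD.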

AR protein [2] = molecular target: T1, AR protein (Homo sapiens, UniProt P10275); assay: Western blotting of AR protein in VCaP cells; format: cell-based; conditions: for time within which AR protein level is effectively reduced / treatment time for near-complete AR depletion: VCaP cell line
T1 sequence (P10275 1-920): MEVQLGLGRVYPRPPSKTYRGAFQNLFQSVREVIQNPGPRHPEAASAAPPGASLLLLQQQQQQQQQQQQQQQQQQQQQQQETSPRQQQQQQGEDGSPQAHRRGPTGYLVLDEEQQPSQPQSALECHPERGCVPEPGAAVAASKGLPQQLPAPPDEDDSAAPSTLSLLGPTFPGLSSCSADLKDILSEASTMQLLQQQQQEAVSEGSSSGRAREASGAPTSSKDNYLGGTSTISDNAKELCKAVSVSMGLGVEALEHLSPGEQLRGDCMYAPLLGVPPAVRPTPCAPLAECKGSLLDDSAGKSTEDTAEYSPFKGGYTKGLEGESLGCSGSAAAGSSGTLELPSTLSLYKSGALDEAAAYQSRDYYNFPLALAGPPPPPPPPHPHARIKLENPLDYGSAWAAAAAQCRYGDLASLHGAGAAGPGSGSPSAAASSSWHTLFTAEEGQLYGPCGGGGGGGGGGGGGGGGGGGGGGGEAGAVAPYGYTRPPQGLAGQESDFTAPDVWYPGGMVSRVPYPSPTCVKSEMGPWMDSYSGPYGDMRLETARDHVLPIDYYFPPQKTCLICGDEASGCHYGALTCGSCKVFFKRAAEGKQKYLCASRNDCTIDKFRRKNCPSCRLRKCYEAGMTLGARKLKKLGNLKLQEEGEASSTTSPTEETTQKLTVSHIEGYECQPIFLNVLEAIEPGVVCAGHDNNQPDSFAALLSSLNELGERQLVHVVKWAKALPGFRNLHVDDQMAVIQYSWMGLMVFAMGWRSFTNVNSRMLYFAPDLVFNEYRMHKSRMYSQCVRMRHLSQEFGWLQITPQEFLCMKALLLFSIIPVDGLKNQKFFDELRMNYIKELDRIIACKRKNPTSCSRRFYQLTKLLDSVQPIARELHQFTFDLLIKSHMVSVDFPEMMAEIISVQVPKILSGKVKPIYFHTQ

[3] = molecular target: T2, AR protein (AR T878A mutation) (Homo sapiens, UniProt P10275, T878A); assay: Western blotting of AR protein in LNCaP cells; format: cell-based; conditions: LNCaP cell line
T2 sequence (P10275 1-920 T878A): T1 sequence (P10275 1-920) with T878A

AR protein [4] = molecular target: T1, AR protein; assay: Pharmacodynamics: Western blot of AR protein in VCaP xenograft tumors; format: in vivo, mice
[5] = Drug concentrations in plasma and VCaP tumor tissue in SCID mice; format: in vivo; conditions: VCaP tumor tissue, single 20 mg/kg PO, 6 h
Outline: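 Male CB17 SCID mice carried subcutaneous VCaP xenografts (5 × 10^6 cells in 5 mg/mL Matrigel). At approximately 200 mm3 tumour volume, mice received single 20 mg/kg oral gavage in 100% PEG200. Plasma and tumour were taken at 6 and 24 h, three mice per time point. Tumours were frozen, ground in liquid nitrogen, homogenised in water:acetonitrile 4:1 at 4 °C, acetonitrile-precipitated, then assayed by validated LC-MS/MS.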

VCaP xenograft tumor = assay: Antitumor activity in the VCaP xenograft tumor model; format: in vivo; conditions: all dose levels, daily oral, entire 21 day experiment, SCID mice
[6] = single oral administration 20 mg/kg, 6 h
[7] = single oral administration 20 mg/kg, 24 h

| Compound | time within which AR protein level is effectively reduced (AR protein [2]) | treatment time for near-complete AR depletion (AR protein [2]) | time within which AR protein level is effectively reduced [3] | treatment time for near-complete AR depletion [3] | reduction of AR protein level in VCaP tumor tissue (AR protein [4]; [6]) | reduction of AR protein level in VCaP tumor tissue (AR protein [4]; [7]) | other results |
| --- | --- | --- | --- | --- | --- | --- | --- |
| Cc1cc([C@H](C(=O)N2C[C@H](O)C[C@H]2C(=O)N[C@@H](CC(=O)N2CCC(N3CCC(C#Cc4ccc(C(=O)NC5C(C)(C)C(Oc6ccc(C#N)c(Cl)c6)C5(C)C)cc4)CC3)CC2)c2ccc(-c3scnc3C)cc2)C(C)C)on1 (stereo partly shown) [ARD-61] |  |  |  |  |  |  | oral bioavailability [1]: no oral bioavailability |
| CC1(C)[C@H](NC(=O)c2ccc(N3CCN(CCNc4ccc5c(c4)C(=O)N(C4CCC(=O)NC4=O)C5=O)CC3)cc2)C(C)(C)[C@H]1Oc1ccc(C#N)c(Cl)c1 (stereo partly drawn) [Compound 16, N-((1R,3R)-3-(3-Chloro-4-cyanophenoxy)-2,2,4,4-tetramethylcyclobutyl)-4-(4-(2-((2-(2,6-dioxopiperidin-3-yl)-1,3-dioxoisoindolin-5-yl)amino)ethyl)piperazin-1-yl)benzamide] |  |  |  |  |  |  | concentration at 1 h (Oral exposure): 1600 nM; concentration at 3 h (Oral exposure): 1200 nM; concentration at 6 h (Oral exposure): 800 nM |
| CC1(C)[C@H](NC(=O)c2ccc(N3CCN(CC4CN(c5ccc6c(c5)C(=O)N(C5CCC(=O)NC5=O)C6=O)C4)CC3)cc2)C(C)(C)[C@H]1Oc1ccc(C#N)c(Cl)c1 (stereo partly drawn) [Compound 26, N-((1R,3R)-3-(3-Chloro-4-cyanophenoxy)-2,2,4,4-tetramethylcyclobutyl)-4-(4-((1-(2-(2,6-dioxopiperidin-3-yl)-1,3-dioxoisoindolin-5-yl)azetidin-3-yl)methyl)piperazin-1-yl)benzamide] | ≤ 3 h | 6 h | ≤ 3 h | 6 h | modest effect | effective in reducing the levels of AR protein |  |
| CC1(C)[C@H](NC(=O)c2ccc(N3CCN(C4CCN(c5ccc6c(c5)C(=O)N(C5CCC(=O)NC5=O)C6=O)CC4)CC3)cc2)C(C)(C)[C@H]1Oc1ccc(C#N)c(Cl)c1 (stereo partly drawn) [Compound 27, N-((1R,3R)-3-(3-Chloro-4-cyanophenoxy)-2,2,4,4-tetramethylcyclobutyl)-4-(4-(1-(2-(2,6-dioxopiperidin-3-yl)-1,3-dioxoisoindolin-5-yl)piperidin-4-yl)piperazin-1-yl)benzamide] | ≤ 3 h | 6 h | ≤ 3 h | 6 h | only modestly | only modestly | tumor concentration (mean ± SD) [5]: 0.3148 ± 0.0937 µg/kg |
| CC1(C)[C@@H](NC(=O)c2ccc(N3CCN(CC4CCN(c5ccc6c(c5)C(=O)N(C5CCC(=O)NC5=O)C6=O)CC4)CC3)cc2)C[C@@H]1Oc1ccc(C#N)c(Cl)c1 (stereo partly drawn) [Compound 43, N-((1S,3S)-3-(3-Chloro-4-cyanophenoxy)-2,2-dimethylcyclobutyl)-4-(4-((1-(2-(2,6-dioxopiperidin-3-yi)-1,3-dioxoisoindolin-5-yl)-piperidin-4-yl)methyl)piperazin-1-yl)benzamide] |  |  |  |  |  |  | times less potent than compound 28 (AR protein [2]; VCaP, AR degradation): approximately 100 |
| CNC(=O)c1ccc(N2C(=S)N(c3ccc(C#N)c(C(F)(F)F)c3)C(=O)C2(C)C)cc1F [enzalutamide, reference compound] |  |  |  |  |  |  | maximum weight loss (VCaP xenograft tumor): no more than 5% |

Continued, in another order:

| time within which AR protein level is effectively reduced (AR protein [2]) | treatment time for near-complete AR depletion (AR protein [2]) | time within which AR protein level is effectively reduced [3] | treatment time for near-complete AR depletion [3] | reduction of AR protein level in VCaP tumor tissue (AR protein [4]; [6]) | Compound | reduction of AR protein level in VCaP tumor tissue (AR protein [4]; [7]) | other results |
| --- | --- | --- | --- | --- | --- | --- | --- |
| ≤ 3 h | 6 h | ≤ 3 h | 6 h | modest effect | CC1(C)[C@H](NC(=O)c2ccc(N3CCN(CC4CCN(c5ccc6c(c5)C(=O)N(C5CCC(=O)NC5=O)C6=O)CC4)CC3)cc2)C(C)(C)[C@H]1Oc1ccc(C#N)c(Cl)c1 (stereo partly drawn) [Compound 28, N-((1R,3R)-3-(3-Chloro-4-cyanophenoxy)-2,2,4,4-tetramethylcyclobutyl)-4-(4-((1-(2-(2,6-dioxopiperidin-3-yl)-1,3-dioxoisoindolin-5-yl)piperidin-4-yl)methyl)piperazin-1-yl)benzamide] | effective in reducing the levels of AR protein | reduction of AR protein level in VCaP tumor tissue (AR protein [4]; daily oral 10 mg/kg for 3 days, 3 and 6 h after last dose): effectively reduces the levels of AR protein; reduction of AR protein level in VCaP tumor tissue (AR protein [4]; daily oral 10 mg/kg for 3 days, 24 h after last dose): only a modest effect; maximum weight loss (VCaP xenograft tumor): no more than 5% |
| ≤ 3 h |  | ≤ 3 h |  |  | CC1(C)[C@H](NC(=O)c2ccc(N3CCC(N4CCN(c5ccc6c(c5)C(=O)N(C5CCC(=O)NC5=O)C6=O)CC4)CC3)cc2)C(C)(C)[C@H]1Oc1ccc(C#N)c(Cl)c1 (stereo partly drawn) [Compound 33, N-((1R,3R)-3-(3-Chloro-4-cyanophenoxy)-2,2,4,4-tetramethylcyclobutyl)-4-(4-(4-(2-(2,6-dioxopiperidin-3-yl)-1,3-dioxoisoindolin-5-yl)piperazin-1-yl)piperidin-1-yl)benzamide] |  |  |
| ≤ 3 h | 6 h | ≤ 3 h | 6 h |  | CC1(C)[C@H](NC(=O)c2ccc(N3CCC(CN4CCN(c5ccc6c(c5)C(=O)N(C5CCC(=O)NC5=O)C6=O)CC4)CC3)cc2)C(C)(C)[C@H]1Oc1ccc(C#N)c(Cl)c1 (stereo partly drawn) [Compound 34, N-((1R,3R)-3-(3-Chloro-4-cyanophenoxy)-2,2,4,4-tetramethylcyclobutyl)-4-(4-((4-(2-(2,6-dioxopiperidin-3-yl)-1,3-dioxoisoindolin-5-yl)piperazin-1-yl)methyl)piperidin-1-yl)benzamide] |  |  |
